CendR NRP1 mod – modulators of CendR peptide binding to NRP-1, primary screen, biochemical, fluorescence polarization, uHTS | FAM-RPARPAR peptide binding to NRP-1 | Neuropilin-1 (Homo sapiens), O14786 | inhibition, % at 25 µM | 0.85% of 360,000 active | AID 602438, 2012;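 active = inhibition or corrected inhibition above about 18%, plus a signal ratio from 0.5 to 1.5, limit read from the data, passing the limit was not always enough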
Target sequence (O14786 whole entry, looked up): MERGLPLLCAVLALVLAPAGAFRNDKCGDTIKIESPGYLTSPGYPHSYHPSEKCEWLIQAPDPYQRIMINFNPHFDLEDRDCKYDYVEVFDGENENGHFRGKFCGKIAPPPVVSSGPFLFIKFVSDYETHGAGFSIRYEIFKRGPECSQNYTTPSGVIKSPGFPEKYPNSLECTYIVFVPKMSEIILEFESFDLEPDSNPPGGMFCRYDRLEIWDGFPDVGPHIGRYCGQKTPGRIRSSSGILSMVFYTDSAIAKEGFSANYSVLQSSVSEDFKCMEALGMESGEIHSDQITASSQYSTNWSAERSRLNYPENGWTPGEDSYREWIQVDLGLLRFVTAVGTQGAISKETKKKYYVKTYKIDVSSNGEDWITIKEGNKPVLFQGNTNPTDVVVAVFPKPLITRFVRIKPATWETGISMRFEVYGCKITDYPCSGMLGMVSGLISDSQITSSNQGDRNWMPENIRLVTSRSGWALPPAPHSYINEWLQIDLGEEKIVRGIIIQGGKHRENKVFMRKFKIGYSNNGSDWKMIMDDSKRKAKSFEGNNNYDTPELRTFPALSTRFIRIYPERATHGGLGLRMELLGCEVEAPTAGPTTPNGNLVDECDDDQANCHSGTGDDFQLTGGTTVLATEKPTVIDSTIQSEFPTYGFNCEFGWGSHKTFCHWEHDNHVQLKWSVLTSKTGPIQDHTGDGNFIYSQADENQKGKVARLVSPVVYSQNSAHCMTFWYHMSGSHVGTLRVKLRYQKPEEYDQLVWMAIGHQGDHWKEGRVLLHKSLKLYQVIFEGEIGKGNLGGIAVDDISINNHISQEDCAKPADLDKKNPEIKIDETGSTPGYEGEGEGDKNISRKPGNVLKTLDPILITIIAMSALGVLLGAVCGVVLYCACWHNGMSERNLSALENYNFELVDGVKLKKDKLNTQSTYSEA
V-ATPase pHluor – regulators of yeast V-ATPase proton pumping, primary screen, pHLuorin cytosolic pH fluorescence | S. cerevisiae | response, % at 10 µM | 0.37% of 350,000 active | AID 504577, 2011; in the data active = response mostly above about 7.3%, no sharp cut-off; inactive = mostly below about 5.4%; note: actives read high
HIF activator – HIF pathway transcriptional activators, primary screen, cell-based, U2OS HRE-luciferase, luminescence. U2OS HRE-luciferase reporter; normalized: DMSO 0%, desferrioxamine 100%. activation, % at 7.5 µM (by protocol). 0.32% of 300,000 active. AID 1910, 2009;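 active = mean activation of at least 10% of the iron chelator positive control signal, with at least half of replicates also reaching 10%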
AI-2 QS mod – Vibrio harveyi AI-2 quorum sensing modulators, primary screen, JMH597 strain, luminescence/OD600 ratio; 0.4% of 300,000 active; activity change, % at 7.5 µM; Vibrio harveyi JMH597 AI-2 luminescence/OD600 ratio, 9 h; stronger effect = lower value; strain lacks LuxN and CqsS sensors; 0 = neutral-control median; in the data active = activity change below about -75%, passing the limit was not always enough;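 note: luminescence divided by OD600 gain over 9 h not by final OD600 alone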
T cruzi repl – inhibitors of intracellular T. cruzi growth, primary screen, luminescence, NIH3T3 host cells; inhibition, % (concentration not given with the values); 1.4% of 300,000 active; T. cruzi beta-gal in NIH3T3, 90 h;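 active = mean inhibition across valid replicates above about 55%, limit read from the data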;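 note: signal also drops with host cell toxicity which is not excluded here; 0% = plate median of DMSO wells and 100% = zero luminescence signal; higher percent means less beta-gal luminescence so fewer parasites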
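System: Mouse NIH/3T3 fibroblasts infected with β-gal-expressing T. cruzi Tulahuen C4 | Quantity: NIH/3T3 cells, 5,000 per well | Reagent: 5000 reporter trypomastigotes per well | Dosing: Compound pinned at 50 nL/well, DMSO | Schedule: 3 h host attachment, then at least 90 h co-culture | Detection: GalScreen luminescence, 60 min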
CR mimetic SO – reduction of superoxide in aged yeast, primary screen, HTS; superoxide response (% of plate mean), % at 10 µM; S. cerevisiae aged cells, superoxide DHE fluorescence; stronger effect = lower value; 0.18% of 330,000 active;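 active = superoxide response under a set limit, about three screen SD below normal, cut at about 65% in these data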;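 note: yeast aged for seven days with compound at 30 °C before DHE staining; 100% = average MFI of all compound-treated wells on the plate with controls excluded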
Active calls of the source: *; ? = inconclusive; . = no result given. The list is not random: actives were taken first. Their share in the collection is about 3%.

SMILES	CendR NRP1 mod	V-ATPase pHluor	HIF activator	AI-2 QS mod	T cruzi repl	CR mimetic SO
CCc1cc2c(=O)c(-c3nc4ccccc4n3C)coc2c(CN2CCN(C)CC2)c1O	22*	-1	0	13	-16	113
COc1cccc(/C=C/C(=O)OCC(=O)Nc2ccccc2Sc2ccccc2)c1	-2	-1	0	13	-3	97
CN(C)/C=C1\NC(=S)N(c2ccc(Cl)cc2)C1=O	-12	1	1	32	-12	106
O=C(CCSCc1cccc(Cl)c1)NCCc1ccc(Cl)cc1	1	58*	0	21	-1	106
CC(=O)c1ccc(OCC(O)CN2CC(C)OC(C)C2)cc1 (stereo unspecified)	-1	-5	0	33	12	91
Cc1cc(Cl)c(S(N)(=O)=O)cc1OCC(N)=O	3	1	0	-2	-2	110
COc1ccc(Br)cc1C(=O)Nc1ccc(Cc2ccncc2)cc1	-7	0	0	14	73*	102
CCN(C1CCCCC1)S(=O)(=O)c1ccc(S(=O)(=O)N(CC(=O)Nc2ccccc2)C2CC2)cc1	7	-5	0	23	55*	88
CC(C)Sc1oc(-c2ccco2)nc1S(=O)(=O)c1ccc(F)cc1	-24	2	-1	4	17	84
CCCCC(O)(CCCC)C(=O)NN(C(=O)OCC)c1ccccc1	5	-1	0	24	-20	84
Cc1cccc(NC(=S)N2CCN(Cc3ccccc3)CC2)c1C	-1	16*	-1	-3	-13	92
CCCCCCN1C2=NCCN2c2ccccc21	-6	-2	0	9	39	131
CCC(C)(C(=O)NC1CCCCC1)N(C)C(=O)c1ccccn1 (stereo unspecified)	-6	1	0	28	-3	96
Cc1c(C(=O)NCC2COc3ccccc3O2)oc2ccc(S(=O)(=O)N3CCOCC3)cc12 (stereo unspecified)	0	1	-1	39	8	81
O=C(COC(=O)c1ccccc1Nc1ccccc1)NCc1ccccc1Cl	4	3	683*	44	-16	115
CCCCCc1cc(=O)oc2c(C(CCN3CCCC3)c3cc(OC)c(OC)c(OC)c3)c(OC)cc(OC)c12 (stereo unspecified)	0	-2	0	8	50	94
CCCOc1ccc(C(=O)NNC(=S)NC(C)=O)cc1	0	0	0	?	-9	174
CCOC(=O)C1=CN(Cc2cccc(F)c2)S(=O)(=O)N(C)C1c1ccc(F)c(Cl)c1 (stereo unspecified)	-3	-2	.	.	.	96
N#C/C(=C\c1ccccn1)c1nc2ccccc2s1	133	-1	3	13	-26	102
Cc1cc(C)c(NC(=O)C2C3/C=C\CCCCC32)c(C)c1 (stereo unspecified)	-2	-7	0	-4	14	101
COc1ccc(Cl)cc1Cn1c(C)c(C(=O)NCc2cccc(C(F)(F)F)c2)sc1=O	27*	.	.	.	.	.
CN1CCc2c(C#N)c(N3CCCCC3)nc(NCc3ccccc3)c2C1	3	1	0	38	56*	113
CCC(=O)Nc1nc2ccccc2n1Cc1ccc(Cl)cc1	-10	3	0	3	62*	106
Cn1c(N2CCOCC2)c(/C=N/OC(=O)c2ccc(F)cc2)c2ccccc21	11	-4	0	27	65*	109
C/C(=N\NC(=O)c1ccccn1)c1ccc(Cl)cc1	-5	3	3	4	0	103
SMILES	CendR NRP1 mod	V-ATPase pHluor	HIF activator	AI-2 QS mod	T cruzi repl	CR mimetic SO
CONc1nc(NC(C)(C)C)nc(OCC#N)n1	3	0	0	17	-23	104
CCOc1ccc(OCC(=O)c2c(O)c3ccccc3oc2=O)cc1	-18	-2	-1	35	-4	92
O=C(NCCC(=O)N1CCCC(C(F)(F)F)C1)c1ccc(Br)cc1 (stereo unspecified)	28*	-1	-1	15	-6	96
N#Cc1nc(-c2ccc(F)cc2)oc1NCc1ccco1	19	-3	1	-59	31	90
CC1(C)C([N+](=O)[O-])C(c2ccc(Cl)cc2)NC(c2ccc(Cl)cc2)C1[N+](=O)[O-] (stereo unspecified)	12	4	0	6	58*	80
NC(=O)C1CCN(c2nc(-c3cc4ccccc4o3)cs2)CC1	-8	5	.	.	.	108
Cc1ccc(NC(=O)c2ccc(S(=O)(=O)N3CCOCC3)cc2)cc1	-1	5	2	10	2	80
Cc1cccc(N2CCN(C(=O)CCCCCn3c(=S)[nH]c4ccc(N5CCOCC5)cc4c3=O)CC2)c1C	3	5	-1	28	65*	91
CCOC(=O)C1=C(N)Oc2cc(O)ccc2C1c1ccc([N+](=O)[O-])cc1 (stereo unspecified)	3	1	-1	15	57*	105
O=c1c2ccc([N+](=O)[O-])cc2ncn1CCOc1ccc(Cl)cc1	-18	-3	0	19	63*	121
Cn1c(=O)[nH]c(=O)c2c1nc(Br)n2CCCSc1nc2ccccc2o1	-5	-1	0	10	63*	90
CCSc1nnc(NC(=O)Cn2cnc3ccccc3c2=O)s1	-8	3	0	-81*	-1	99
COC(=O)c1[nH]c(C)c(/C(O)=C2\C(=O)C(=O)N(CCN3CCOCC3)C2c2ccc(C)o2)c1C (stereo unspecified)	-6	-2	0	4	-13	97
O=C(NCc1ccccc1)c1ccccc1C(=O)c1ncc[nH]1	27*	-1	0	-14	-2	101
COc1cc2ccc(CC(N)=O)cc2cc1OC	37*	-1	.	.	.	.
NC(=O)C1CCN(c2nc3c(S(=O)(=O)c4ccccc4)nnn3c3ccccc23)CC1	4	0	0	23	-4	117
CCc1c(C)c(C#N)c2nc3ccccc3n2c1NCCN(C)C	16	-1	0	5	68*	93
O=C(CCN1C(=O)S/C(=C\c2ccc(F)cc2)C1=O)Nc1ccc(C(=O)O)c(O)c1	-27	-1	30*	16	-6	96
c1ccc(N2CCN(c3nc(NCc4ccco4)c4ccccc4n3)CC2)cc1	-14	3	0	5	55*	109

Source: PubChem BioAssay (several laboratories)
